# TLR4 MyD88 comp – blocks binding of human TLR4 to MyD88 | O00206+Q99836 | HeLa CL3-4 TLR4/MyD88 BLA complementation, FRET ratio | inhibition, % at 8.4 µM | 0.18% of 200,000 active; in the data active = inhibition above about 25%;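 also: 0% = vehicle and 100% = reference inhibitor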
# NTR1 agonist – activates human neurotensin receptor 1. NTR1-U2OS beta-arrestin-GFP spot imaging, agonist mode. activation, % at 20 µM. 0.17% of 330,000 active;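 active = activation at or above 40% of the spot to cytoplasm intensity ratio, with at least 20 cells analyzed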;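 also: 0% = DMSO without peptide and 100% = 100 nM NTR1 peptide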
# Target sequence (P30989 whole entry, looked up): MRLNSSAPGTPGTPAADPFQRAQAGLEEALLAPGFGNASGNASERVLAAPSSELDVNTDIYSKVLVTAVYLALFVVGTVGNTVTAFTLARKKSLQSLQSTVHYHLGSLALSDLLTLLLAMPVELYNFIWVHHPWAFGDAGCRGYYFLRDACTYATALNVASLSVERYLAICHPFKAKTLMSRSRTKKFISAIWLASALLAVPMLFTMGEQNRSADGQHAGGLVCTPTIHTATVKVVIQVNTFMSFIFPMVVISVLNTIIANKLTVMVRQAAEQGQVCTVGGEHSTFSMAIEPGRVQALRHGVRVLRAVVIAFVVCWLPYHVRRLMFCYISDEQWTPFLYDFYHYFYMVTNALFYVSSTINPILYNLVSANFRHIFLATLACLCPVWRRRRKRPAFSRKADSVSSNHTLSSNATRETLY
# TLR9-MyD88 inh – TLR9-MyD88 interaction inhibition | Q9NR96+Q99836 | CHO BLA complementation TLR9-MyD88, CCF4 FRET ratio | inhibition, % at 4.98 µM | 0.21% of 340,000 active;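 active = inhibition above the mean over all tested compounds plus 3 SD, cut at about 21% in these data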;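 also: 0% = DMSO only wells and 100% = clavulanate BLA inhibitor control wells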
# MC4R antag cAMP – blocks human MC4R cAMP signaling; P32245; MC4R-expressing cells, MTII-stimulated cAMP, LANCE TR-FRET; inhibition, % at 6.5 µM; 0.48% of 360,000 active; AID 540295;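 active = inhibition above its plate's cutoff, the mean of tested wells on that plate plus 3 SD, cut at about 29% in these data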;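 also: 0% = Melanotan II alone and 100% = Melanotan II plus saturating MCL0020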
#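 System: U2OS cells stably expressing human melanocortin 4 receptor (MC4R). Reagent: Melanotan II challenge after compound preincubation. Doses: 6.5 µM. Times: 30-min compound, 1-h challenge, 1-h detection, room temperature. Measured by: TR-FRET with Eu-cAMP and labeled anti-cAMP, 671 nm. Replicates: singlicate.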
# MC4R barr agon – human MC4R agonism via beta-arrestin | activation, % at 8.9 µM | U2OS MC4R beta-arrestin complementation, luminescence; percent of melanotan II response, DMSO zero | AID 540308 | 0.98% of 360,000 active;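 active = activation above a per-plate cutoff, the mean activation of sample wells on that plate plus 3 SD, cut at about 8% in these data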
# NOD2 RIPK2 PPI – NOD2-RIPK2 protein interaction inhibition | inhibition, % at 4.98 µM | 0.38% of 360,000 active | O43353 | CHO BLA complementation NOD2-RIPK2, CCF4 ratio; in the data active = inhibition above about 21%;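 also: 0% = vehicle only and 100% = reference blocker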
# MC4R barr conf – human MC4R beta-arrestin agonism confirmation; shares compounds with MC4R barr agon; U2OS MC4R beta-arrestin recruitment, luminescence; scaled DMSO 0%, Melanotan II 100%; activation, % at 8.9 µM; 31% of 2,400 active; AID 602192;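 active = mean activation across replicates above the hit cutoff set in the earlier primary screen, cut at about 8% in these data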
# MOR DOR agonist – OPRM1-OPRD1 heterodimer agonism counter-screen | 5.8% of 2,400 active | activation, % at 9.2 µM | shares compounds with MC4R barr agon | U2OS PathHunter beta-arrestin, beta-gal luminescence; percent of deltorphin B response, DMSO zero;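 active = mean activation across replicates exceeds the hit threshold derived in the earlier primary screen, cut at about 18% in these data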;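 also: 100% = deltorphin B at 0.9 µM final and 0% = DMSO alone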
# * hit, by the source's call; nt = no result given. Only some compounds are listed: those with a hit (about 1.9% of all), similar ones and a draw of the others.
SMILES,TLR4 MyD88 comp,NTR1 agonist,TLR9-MyD88 inh,MC4R antag cAMP,MC4R barr agon,NOD2 RIPK2 PPI,MC4R barr conf,MOR DOR agonist
CC1CC(C)CN(C(=O)c2cccc(S(=O)(=O)NCc3ccccc3)c2)C1 (stereo not drawn),nt,1,-11,10,-2,9,nt,nt
COC(=O)CSC1=C(C#N)C(c2ccc(C(C)C)cc2)CC(=O)N1 (stereo not drawn),-7,2,0,15,0,0,nt,nt
CCCCOc1cc(C(=O)NCCN(CC)CC)c2ccccc2n1,-2,-1,2,11,-1,-7,nt,nt
Cc1ccc(C2=N/C(=C\c3ccc(F)cc3)C(=O)N2)cc1,nt,6,-2,0,22*,5,3,2
CC(/C=C/C=C/c1ccccc1)=N/NC(=O)CNc1ccccc1C,-1,1,0,-14,14*,1,29*,10
CC(=O)Nc1ccc(S(=O)(=O)N2CCN=C2SCc2ccc(F)cc2)cc1,nt,-1,-15,0,-2,-2,nt,nt
COc1ccc(OC)c(NC(=O)c2cc3c(Cl)nc4ccccc4c3s2)c1,3,7,-3,5,28*,4,6,19*
C#CCOc1ccc(/C=C2/C(=O)ON=C2C)cc1Cl,nt,0,-2,20,0,15,nt,nt
COc1ccc(S(=O)(=O)Oc2ccc3ccccc3c2)cc1,-5,4,1,-2,0,-7,nt,nt
Nc1nnc(-c2cc3ccccc3oc2=O)s1,14,0,14,-13,-2,12,nt,nt
O=C(c1ccc(Br)cc1)c1cc(-c2ccccn2)c(N2CCOCC2)s1,12,4,12,10,-1,3,nt,nt
CCOc1cc(C(=O)NC(C)CCc2ccccc2)cc(OCC)c1OCC (stereo not drawn),nt,0,-6,9,14*,-10,4,8
CN(Cc1ccccc1F)C(=O)c1ccc(NC(=O)CC2SC(N3CCCCC3)=NC2=O)cc1 (stereo not drawn),nt,nt,-10,13,3,3,nt,nt
COc1cc(-c2cc(C(=O)Nc3ccncc3)c3ccccc3n2)cc(OC)c1OC,nt,-1,6,6,-1,-2,nt,nt
CC(C)c1ccccc1NC(=O)Nc1nc(C(N)Cc2ccc(C(F)(F)F)cc2)cs1 (stereo not drawn),nt,nt,nt,7,15*,9,14*,17
CCc1nc2ccccc2nc1N1CCN(S(=O)(=O)c2ccccc2)CC1,nt,8,nt,3,0,-3,nt,nt
O=C(CN(C(=O)c1csnn1)c1ccc(F)c(Cl)c1)NCc1ccc2c(c1)OCO2,nt,-2,-15,0,1,-6,nt,nt
CS(=O)(=O)N1CCN(c2ccc(NC(=O)c3ccc(-c4ccc(Cl)cc4)o3)cc2)CC1,-1,16,-4,1,12*,4,-1,9
Oc1ccc(N2CCN(c3ncnc4sc(-c5ccccc5)cc34)CC2)cc1,-2,nt,4,4,48*,-6,34*,12
COc1ccc(-c2nc(-c3ccc(Br)o3)no2)cc1,10,-1,10,3,13*,-7,-2,3
Cc1ccc(COC(=O)Cc2coc3cc(O)ccc23)cc1,nt,0,-8,5,9.9*,-2,3,11
COc1cccc(-c2cnc3c(NC(C)=O)cc(-c4ccccc4OC)cn23)c1,nt,nt,nt,19,22*,-9,15*,2
COc1ccc(-c2noc(-c3ccc(Br)o3)n2)cc1,nt,-1,0,5,4,4,nt,nt
OCCC1CN(Cc2cccn2-c2ccccn2)CCN1C1CCCC1 (stereo not drawn),7,0,9,1,-2,3,nt,nt
Cc1cc(C)c2sc(N(CCCN(C)C)C(=O)c3ccc(Br)s3)nc2c1,5,8,-7,2,16*,-8,21*,14
SMILES,TLR4 MyD88 comp,NTR1 agonist,TLR9-MyD88 inh,MC4R antag cAMP,MC4R barr agon,NOD2 RIPK2 PPI,MC4R barr conf,MOR DOR agonist
COc1cccc(-c2sc3ccccc3c2-c2ccc(OCCN(C)C)cc2)c1,nt,11,8,8,29*,13,56*,17
CN1C(=O)/C(=C/c2ccc(OCc3ccc(F)cc3)cc2)NC1=S,nt,8,4,-4,20*,2,7,13
Cc1ccc(NC(=O)c2ncn(CCCNCc3ccccc3)n2)cc1C,nt,nt,13,11,1,0,nt,nt
CCc1cc(=O)oc2cc(C)cc(OC(C)C(=O)NCCCN3CCCC3=O)c12 (stereo not drawn),nt,-1,-16,7,-2,-2,nt,nt
CCc1ccc2nc(N(CCN(C)C)C(=O)/C=C/c3cccs3)sc2c1,nt,4,3,7,0,10,nt,nt
Cc1ccc(C)c(SCC(=O)OC/C(O)=C(\C#N)c2nc3ccccc3[nH]2)c1,-8,nt,-9,-10,17*,-29,-1,12
CC(=O)N1CCN(c2ncnc3sc(-c4ccccc4)cc23)CC1,-6,-1,-11,10,-1,-5,nt,nt
COc1ccc(-c2ncccc2OC(=O)C23CC4CC(CC(C4)C2)C3)cc1,0,6,-7,-14,2,-2,nt,nt
Cc1n[nH]c(=S)n1/N=C/c1ccccc1OCc1ccc(Cl)cc1Cl,14,15,-4,-2,19*,-8,16*,3
Oc1ccc(Br)cc1/C=N/Nc1nc(N2CCCCC2)nc(N2CCOCC2)n1,-3,16,nt,nt,nt,nt,nt,nt
C=CCn1c(=S)[nH]c2cc(C(=O)Nc3ccc(OC)c(OC)c3)ccc2c1=O,nt,0,-11,1,10*,-2,-1,5
COc1ccccc1N/C=C(\C#N)c1nc2ccccc2[nH]1,17,-1,6,4,11*,-3,1,5
Cc1ccc(S(=O)(=O)Nc2ccc(-c3nc4ccc(C)cc4s3)cc2)cc1,-8,10,5,8,14*,5,15*,3
Cc1ccccc1OCC(=O)N/N=C/c1cn(Cc2ccccc2)c2ccccc12,11,5,-2,-15,33*,3,12*,5
C/C(=N\Nc1ccc([N+](=O)[O-])cc1)c1ccc(C#N)cc1,nt,1,-2,21,3,-18,nt,nt
CC(C)COc1ccc(S(=O)(=O)NNC(=O)c2cc3ccccc3o2)cc1,-3,7,2,14,11*,2,12*,10
CCC(=O)Nc1ccc(C(=O)COC(=O)c2sc(C)nc2C)cc1,nt,0,-1,-2,-2,1,nt,nt
Cn1cccc1C1C=C(c2ccc(C(C)(C)C)cc2)Nc2ncnn21 (stereo not drawn),nt,5,1,-5,1,3,nt,nt
